Measurements reported in ChEMBL document CHEMBL1142153, “Pharmacokinetics and disposition of CS-023 (RO4908463), a novel parenteral carbapenem, in animals” (Antimicrob Agents Chemother, 2007).

Legend:
[1] = test system: Rattus norvegicus; assay: Urinary excretion in rat assessed as radioactivity at 10 mg/kg, iv after 24 h; assay type: ADME, organism-based, Urine; parameters: dose 10 mg/kg, route intravenous; conditions: in vivo
Outline: (§1)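 Rats were dosed i.v. via the tail vein with [14C]CS-023 at 10 mg/kg (4.58 MBq/kg) in saline, then kept in individual metabolic cages for separate urine and feces collection over 7 days. Samples up to 24 h were collected at around 4°C into 0.5 M MOPS pH 6.0, and feces were homogenized. Radioactivity was measured by liquid scintillation counting. Parent drug and metabolite were apportioned by silica TLC (3% NaCl:acetonitrile 2:1) with imaging-plate analysis. n=4.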

[2] = test system: Rattus norvegicus; assay: Fecal excretion in rat assessed as radioactivity at 10 mg/kg, iv after 24 h; assay type: ADME, organism-based; parameters: dose 10 mg/kg, route intravenous; conditions: in vivo; outline: as §1

Question: With `C[C@@H]1[C@H]([C@H](C(=O)O)[C@@H](C)O)N=C(C(=O)O)[C@H]1S[C@H]1C[C@@H](C(=O)N2CC[C@H](NC(=O)CNC(=N)N)C2)N(C)C1` as the compound, how does the Activity [1] read?
Answer: 31.4%

Question: And the Activity [2]?
Answer: 1.3%
